For assay [1], the target named is T1, Transient receptor potential cation channel subfamily V member 1 (Rattus norvegicus, UniProt O35433). Put plainly: (§1) In vitro [Ca2+] influx relative to capsaicin by Rat Vanilloid receptor (VR1) expressing CHO cells. Type of assay: functional, cell-based.
Assay [2] addresses T1, Transient receptor potential cation channel subfamily V member 1. Put plainly: In vitro binding affinity towards Rat Vanilloid receptor 1 (VR1) by [3H]RTX displacement. In outline:
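Rat VR1 stably expressed in tet-off CHO cells; cells grown without antibiotic for 48 h, trypsin-harvested, pelleted and stored at -20 °C. About 5×10^5 cells incubated with 50-100 pM [3H]RTX plus competitor in DPBS (Ca2+/Mg2+) with 0.25 mg/mL BSA, 60 min at 37 °C. Nonspecific binding taken with 100 nM unlabeled RTX.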

In assay [3] the target is Transient receptor potential cation channel subfamily V member 1 (Rattus norvegicus) (UniProt O35433). The assay is described as follows: Inhibition of capsaicin-induced [Ca2+] uptake by Rat Vanilloid receptor 1 (VR1) expressing CHO cells (ineffective). Type of assay: functional, cell-based.
Sequence of Transient receptor potential cation channel subfamily V member 1 (Rattus norvegicus) (O35433 whole entry): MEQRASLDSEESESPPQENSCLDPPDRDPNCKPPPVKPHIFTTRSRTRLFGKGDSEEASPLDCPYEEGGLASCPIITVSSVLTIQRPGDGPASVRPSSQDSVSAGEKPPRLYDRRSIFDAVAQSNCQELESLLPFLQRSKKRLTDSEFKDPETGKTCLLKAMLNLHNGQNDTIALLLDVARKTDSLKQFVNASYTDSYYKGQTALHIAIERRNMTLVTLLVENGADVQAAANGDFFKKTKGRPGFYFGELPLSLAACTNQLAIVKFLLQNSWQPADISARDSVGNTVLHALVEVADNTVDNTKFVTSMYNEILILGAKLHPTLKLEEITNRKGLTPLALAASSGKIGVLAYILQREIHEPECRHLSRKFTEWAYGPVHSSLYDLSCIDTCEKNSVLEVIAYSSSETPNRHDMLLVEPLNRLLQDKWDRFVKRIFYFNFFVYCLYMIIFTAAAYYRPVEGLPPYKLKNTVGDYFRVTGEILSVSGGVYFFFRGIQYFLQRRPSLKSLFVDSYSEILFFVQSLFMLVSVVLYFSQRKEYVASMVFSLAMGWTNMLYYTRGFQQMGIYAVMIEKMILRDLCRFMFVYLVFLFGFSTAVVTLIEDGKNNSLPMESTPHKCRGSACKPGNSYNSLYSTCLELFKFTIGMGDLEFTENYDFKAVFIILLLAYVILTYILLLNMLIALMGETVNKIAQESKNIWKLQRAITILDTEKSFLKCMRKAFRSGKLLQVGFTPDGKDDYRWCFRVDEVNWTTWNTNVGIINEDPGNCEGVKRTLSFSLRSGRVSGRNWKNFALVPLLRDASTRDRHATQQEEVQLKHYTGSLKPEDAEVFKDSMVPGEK
The target in assay [4] is T1, Transient receptor potential cation channel subfamily V member 1. Put plainly: Inhibition of capsaicin-induced [Ca2+] uptake by Rat Vanilloid receptor 1 (VR1) expressing CHO cells. The format is cell-based.
The target of assay [5] is Transient receptor potential cation channel subfamily V member 1 (Rattus norvegicus) (UniProt O35433). The assay is described as §1. Type of assay: functional, cell-based. The conditions noted are these: concentration not given here.
In assay [6] the target is T1, Transient receptor potential cation channel subfamily V member 1. The assay is described as follows: In vitro binding to Rat Vanilloid receptor 1 (VR1) expressing CHO cells compared to capsaicin. Type of assay: cell-based. In outline: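 Tet-off CHO cells stably expressing rat VR1, induced by 48 h culture without tetracycline, harvested with trypsin/EDTA, pelleted and stored at -20 °C. About 5×10^5 cells per tube incubated 60 min at 37 °C with 50-100 pM [3H]RTX, a range of competitor concentrations and 0.25 mg/mL BSA in DPBS with Ca2+/Mg2+. Nonspecific binding measured with 100 nM unlabeled RTX. α-glycoprotein added after incubation, membranes pelleted, scintillation counting. Ki from Hill fit; at least three experiments.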

Assay [7] addresses Transient receptor potential cation channel subfamily V member 1 (Rattus norvegicus) (UniProt O35433). As to conditions: CHO.
For assay [8] the target is unchanged. The assay is described as follows: Displacement of [3H]RTX binding to Rat Vanilloid receptor 1 (VR1) at 10 uM. In general terms: Loss of bound radioactivity is the signal in a displacement assay; it reports binding, not function.

The source made the active and inactive calls. The calls are words filed in the database; no cut-off is given here.

The EC50 is the concentration giving half of the maximal effect. Low readings indicate greater potency, high ones weaker potency. The Ki is a dissociation constant, usually derived from enzyme kinetics or from competition with a known ligand. A high value points to lower affinity. As a reminder, the inhibition is the drop in the measured response relative to a control, in per cent. A high value points to a response far below the control.

T1 sequence (O35433 whole entry): as above

In turn, `Cc1ccc(CC(CN/C(S)=N/Cc2cccc(NS(C)(=O)=O)c2)COC(=O)C(C)(C)C)cc1C` (stereo unspecified) gave an EC50 in assay [1] of 990 nM. The same compound showed an inhibition constant (Ki) in assay [2] of 355 nM. As for `COc1cc(CNC(=S)NCC(COC(=O)C(C)(C)C)Cc2ccc(C)c(C)c2)ccc1O` (stereo unspecified), in assay [1], the EC50 amounted to 1.97 nM. In addition, in assay [3], the NE entry was “inactive”. In assay [1], `Cc1ccc(CC(CN/C(S)=N/Cc2ccc(NS(=O)(=O)C(C)C)cc2)COC(=O)C(C)(C)C)cc1C` (stereo unspecified) registered an EC50 of 790 nM. The compound further displayed an inhibition constant Ki in assay [2] of 227 nM.

As to `CCCS(=O)(=O)Nc1ccc(C/N=C(\S)NCC(COC(=O)C(C)(C)C)Cc2ccc(C)c(C)c2)cc1` (stereo unspecified), the Ki in assay [4] amounted to 940 nM; in assay [2], 313 nM. `Cc1ccc(CC(CN/C(S)=N/Cc2ccc(NS(C)(=O)=O)cc2)COC(=O)C(C)(C)C)cc1C` (stereo unspecified) gave an inhibition in assay [5] of 7%.

Turning to `CC(C)(C)C(=O)OCC(C/N=C(\S)NCc1ccc(NS(C)(=O)=O)cc1)Cc1ccc(C(C)(C)C)cc1` (stereo unspecified), the Ki in assay [4] is 86 nM; in assay [2], 64 nM. In turn, `COc1cc(CNC(=S)NCC(COC(=O)C(C)(C)C)Cc2ccc(C(C)(C)C)cc2)ccc1O` (stereo unspecified) had a half-maximal effective concentration (EC50) in assay [1] of 2.83 nM. Further, the NE result in assay [3] is “inactive”. For `C=C(C)[C@]12C[C@@H](C)[C@@]34O[C@](Cc5ccccc5)(O[C@@H]1[C@@H]3C=C(COC(=O)Cc1ccc(O)c(OC)c1)C[C@]1(O)C(=O)C(C)=C[C@@H]41)O2` [RESINIFERATOXIN], the Ki in assay [6] was 0.13 nM. In the case of `Oc1cc2c(cc1O)CN(C(=S)NCCc1ccc(Cl)cc1)CCC2`, the NE result in assay [7] is “inactive”. Turning to `COc1cc(CNC(=S)NCC(COC(=O)c2ccccc2)Cc2ccc(C)c(C)c2)ccc1NS(C)(=O)=O` (stereo unspecified), the concentration giving a half-maximal response (EC50) in assay [1] came out at 166 nM. The inhibition constant Ki in assay [2] turned out to be 148 nM. Consider `Cc1ccc(CC(CN/C(S)=N/Cc2ccc(NS(C)(=O)=O)cc2)COC(=O)c2ccccc2)cc1C` (stereo unspecified), for which, in assay [1], the concentration giving a half-maximal response (EC50) stood at 1730 nM. Compound `COc1cc(C/N=C(\S)NCC(COC(=O)c2ccccc2)Cc2ccc(C(C)(C)C)cc2)ccc1NS(C)(=O)=O` (stereo unspecified) registered an EC50 in assay [1] of 252 nM. Also, the affinity in assay [2] corresponds to a Ki of 77.2 nM. Take `Cc1ccc(CC(CNC(=S)NCc2ccc(NS(C)(=O)=O)c(F)c2)COC(=O)C(C)(C)C)cc1C` (stereo unspecified): the Ki in assay [4] was 7.8 nM; in assay [2], 54 nM. Regarding `CCS(=O)(=O)Nc1ccc(C/N=C(\S)NCC(COC(=O)C(C)(C)C)Cc2ccc(C)c(C)c2)cc1` (stereo unspecified), the results for the inhibition constant (Ki) in assay [4] and in assay [2] were 309 nM and 108 nM, respectively. Regarding `Cc1ccc(CC(CNC(=S)NCc2ccc(NS(C)(=O)=O)cc2)COC(=O)C(C)(C)C)cc1C` (stereo unspecified), the results for the Ki in assay [4] and in assay [2] were 67 nM and 29.3 nM, respectively. In turn, `Cc1ccc(CC(CN/C(S)=N/Cc2ccc(NS(=O)(=O)C(F)(F)F)cc2)COC(=O)C(C)(C)C)cc1C` (stereo unspecified) came in with an inhibition in assay [8] of 15.5%. In addition, the NE entry in assay [3] is “inactive”. For `COc1cc(CNC(=O)CCCC/C=C/C(C)C)ccc1O`, the NE result in assay [3] is “inactive”. For the compound `CC(C)(C)c1ccc(CC(CNC(=S)NCc2ccc(NS(C)(=O)=O)cc2)COC(=O)c2ccccc2)cc1` (stereo unspecified), the EC50 in assay [1] came to 2790 nM. The compound also displayed a Ki in assay [2] of 239 nM.

`Cc1ccc(CC(CN/C(S)=N/Cc2ccc(NS(=O)(=O)c3ccccc3)cc2)COC(=O)C(C)(C)C)cc1C` (stereo unspecified) came in with a Ki in assay [2] of 2500 nM. Besides, the NE entry in assay [3] was “inactive”. Turning to `COc1cc(C/N=C(\S)NCC(COC(=O)C(C)(C)C)Cc2ccc(C)c(C)c2)ccc1NS(C)(=O)=O` (stereo unspecified), in assay [1], the response was half-maximal at 22 nM (EC50). For the same compound, the Ki in assay [2] turned out to be 49 nM. The matching figures for `Cc1ccc(CC(CNC(=S)NCc2ccc(NC(=O)C(C)C)cc2)COC(=O)C(C)(C)C)cc1C` (stereo unspecified): 1140 nM and 2600 nM.

In assay [1], `CC(=O)Nc1ccc(CNC(=S)NCC(COC(=O)C(C)(C)C)Cc2ccc(C)c(C)c2)cc1` (stereo unspecified) returned a concentration giving a half-maximal response (EC50) of 450 nM. In assay [2], this compound showed a Ki of 1700 nM.

Turning to `Cc1ccc(CC(CNC(=S)NCc2ccc(CNS(C)(=O)=O)cc2)COC(=O)C(C)(C)C)cc1C` (stereo unspecified), the response in assay [1] was half-maximal at 1700 nM (EC50). The same compound had an inhibition constant (Ki) in assay [2] of 3000 nM.
